Results from the RNAGym collection of RNA variant scans (doi:10.1038/s41586-018-0170-7).

B1: tRNA (parent)
chain: GUUCCGUUGGCGUAAUGGUAACGCGUCUCCCUCCUAAGGAGAAGACUGCGGGUUCGAGUCCCGUACGGAACG

Variants of: B1
Assay: yeast fitness, log relative to wild type (ln ratio); higher = fitter; tRNA-Arg(CCU), competitive growth, 37 C, 1 M NaCl
How it was run: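 Genotype fitness is expressed as the natural log of its generations over those of the wild type. Each pool of the tRNA-Arg(CCU) variant library, carried on a HIS3 centromeric plasmid in BY4742 lacking the chromosomal gene, came from one of two independent transformations and grew 4 generations in SC-HIS at 30 °C before ~6.5 generations (~26.5 h) in SC-HIS 1M NaCl at 37 °C. Generation numbers used OD-scaled log2 output/input frequencies from 125 bp paired-end Illumina sequencing, combined across replicates by inverse-variance weighting.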

Variant	yeast fitness (ln)
U2C G6A C66U A69G A70U	-0.222
U2C G6A C66U A69G A70G	-0.0273
U2C G6U A43C C46U C66A C71U	-0.077
U2C G6U C27U A43C A69G A70G	-0.242
U2C G6U C27U A43C A69G A70U	-0.271
U2C G6A C27U A43C C46U A69G A70U C71U	-0.359
U2C G6A A43C C46U C66U A69G C71U	-0.332
U2C G6U A43C C66A A70G C71U	-0.0145
U2C G6U A43C C66U A70U C71U	-0.531
U2C G6U A43C C46U C66U C71U	-0.242
U2C G6A C66A A70G C71U	-0.286
U2C G6A A70G C71U	-0.105
U2C G6U C27U A43C C46U C71U	-0.17
U2C G6A C46U C66U A69G C71U	-0.183
U2C G6U A43C A69G A70G C71U	-0.13
U2C G6A C27U A43C C46U C66A A70U C71U	-0.268
U2C G6A C27U A69G A70U C71U	-0.309
U2C G6U A43C C66U A70G C71U	-0.172
U2C G6U C27U A43C C66U A69G C71U	-0.522
U2C G6A C46U A70G C71U	-0.0308
U2C G6A C27U A43C C46U A70U C71U	-0.113

Variant	yeast fitness (ln)
U2C G6U C27U A70G C71U	-0.309
U2C G6U C27U A43C C46U C66U A69G C71U	-0.465
U2C G6U C27U A43C C66U A70U C71U	-0.363
U2C G6U A69G A70G	-0.133
U2C G6U A69G A70U	-0.117
U2C G6U A43C C46U A69G A70U C71U	-0.393
U2C G6A C27U A70U C71U	-0.141
U2C G6A C27U A43C C66U	-0.179
U2C G6U C27U A43C C66A A70U C71U	-0.272
U2C G6U C27U A43C	-0.0819
U2C G6A A43C C66U A70U C71U	-0.305
U2C G6A C66U A69G A70U C71U	-0.343
U2C G6U A43C C46U A70G	-0.113
U2C G6U A43C C46U A70U	-0.061
U2C G6A C27U A43C C71U	-0.209
U2C G6A A43C C46U C71U	-0.0721
U2C G6A A43C C66A A69G A70G C71U	-0.218
U2C G6U A43C C66U A70U	-0.194
U2C G6U A43C C66U A70G	-0.279
U2C G6A C27U A43C C46U C66U A70G	-0.0221
U2C G6A C27U A43C C46U C66U A70U	-0.0567

Variant	yeast fitness (ln)
U2C G6A C27U C46U C66U A69G A70U C71U	-0.289
U2C G6A A43C C66U	-0.121
U2C G6U A43C C46U C66A A70G C71U	0.00139
U2C G6U A43C C46U C66U A70U	-0.123
U2C G6U A43C C46U C66U A70G	-0.0851
U2C G6A C27U C46U C66U A69G A70U	-0.284
U2C G6A C27U C46U C66U A69G A70G	-0.0335
U2C G6A C27U C46U C66U A69G A70G C71U	-0.0479
U2C G6U C27U A43C C66A	-0.104
U2C G6U C27U A43C C66U	-0.0999
U2C G6U C27U A43C C46U C66A A69G A70G C71U	-0.0738
U2C G6U A43C C46U C66A A70U C71U	-0.153
U2C G6U A43C C46U A69G C71U	-0.17
U2C G6A A43C C46U C66U A69G A70G C71U	-0.0188
U2C G6U C27U A69G A70U C71U	-0.354
U2C G6U C27U A43C C46U C66U A70U C71U	-0.317
U2C G6A C46U C66U A70G C71U	-0.00476
U2C G6U C27U A43C C46U A70G	-0.204
U2C G6U C27U A43C C46U A70U	-0.151
U2C G6U A43C C66U C71U	-0.349
U2C G6U A69G A70U C71U	-0.231

Variant	yeast fitness (ln)
U2C G6A C46U A69G A70G C71U	-0.145
U2C G6A C27U A43C A69G A70U C71U	-0.384
U2C G6U C27U A43C C46U A70U C71U	-0.182
U2C G6U A43C C71U	-0.117
U2C G6A C27U A43C C66U C71U	-0.148
U2C G6U A43C C66U	-0.161
U2C G6U A43C C66A	-0.135
U2C G6A C27U A43C C46U C66A A70G C71U	-0.0721
U2C G6A C27U C46U C71U	-0.119
U2C G6A C66U	0.00772
U2C G6A A43C C66A A70U	-0.0851
U2C G6U C27U A43C C46U C66U A69G A70U C71U	-0.391
U2C G6U C27U A43C A69G C71U	-0.343
U2C G6U C27U A43C A70U	-0.2
U2C G6U C27U A43C A70G	-0.18
U2C G6A A69G A70G C71U	-0.394
U2C G6A C27U A43C C66A A70G C71U	-0.0895
U2C G6U C27U A43C C46U C66U A69G A70U	-0.3
U2C G6U C27U A43C C46U C66U A69G A70G	-0.256
U2C G6U A43C C46U C71U	-0.125
